According to ChEMBL document CHEMBL3227917, “Structure-activity relationships of dimeric Catharanthus alkaloids. 2. Experimental antitumor activities of N-substituted deacetylvinblastine amide (vindesine) sulfates” (J Med Chem, 1979):

Experiments:
[1] = Antitumor activity against mouse Gardner lymphosarcoma allografted in C3H mouse assessed as tumor growth inhibition at 0.20 mg/kg, ip administered daily for 8 to 10 days; assay type: functional; conditions: route intraperitoneal, read-out: TGI
In short: (§1)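 Gardner lymphosarcoma in C3H mice; sulfate salts unless noted, given ip daily for 8–10 days, treatment starting 8 days after tumor implantation. Tumor growth inhibition scored as –, 0–25%; +, 26–50%; ++, 51–75%; +++, 76–100%; T, lethal to ≥5 of 10 animals per group. Average of one or more tests.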

Mus musculus [2] = assay: Toxicity in C57BL/6 mouse allografted with mouse B16 cells assessed as animal death at 0.90 mg/kg, ip administered on days 1,5 and 9; assay type: organism-based; parameters: dose 0.9 mg/kg, route intraperitoneal; conditions: in vivo, 0.9 mg/kg
In short: (§2)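 B16 melanoma cells (10⁶ inoculum) implanted ip in C57BL/6 mice; groups of 10. Sulfate salts unless noted, given ip on days 1, 5 and 9. Single test. Survival prolongation is expressed as percent versus controls, with survivors counted on day 60. Toxic means deaths of ≥5 of 10 animals before the first control death.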

Mus musculus [3] = assay: Toxicity in C57BL/6 mouse allografted with mouse B16 cells assessed as animal death at 1.20 mg/kg, ip administered on days 1,5 and 9; assay type: organism-based; parameters: dose 1.2 mg/kg, route intraperitoneal; conditions: in vivo, 1.2 mg/kg; in short: as §2
[4] = Antitumor activity against mouse Gardner lymphosarcoma allografted in C3H mouse assessed as tumor growth inhibition at 0.10 mg/kg, ip administered daily for 8 to 10 days; assay type: functional; conditions: route intraperitoneal, read-out: TGI; in short: as §1
Mus musculus [5] = assay: Toxicity in C57BL/6 mouse allografted with mouse B16 cells assessed as animal death at 0.60 mg/kg, ip administered on days 1,5 and 9; assay type: organism-based; parameters: dose 0.6 mg/kg, route intraperitoneal; conditions: in vivo, 0.6 mg/kg; in short: as §2
[6] = Antitumor activity against mouse P1534 cells allografted in DBA2 mouse assessed as tumor growth inhibition at 0.40 mg/kg, ip administered daily for 8 to 10 days; assay type: functional; conditions: route intraperitoneal, read-out: TGI
In short: (§3)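 P1534(J) leukemia implanted sc in DBA2 mice; sulfate salts dosed ip daily for 8–10 days. Growth inhibition scored –, 0–25%; +, 26–50%; ++, 51–75%; +++, 76–100%; T, lethal to ≥5 of 10 animals per group. Average of one or more tests.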

[7] = Antitumor activity against mouse Ridgway osteogenic sarcoma allografted in AKR mouse assessed as tumor growth inhibition at 0.05 mg/kg, ip administered daily for 8 to 10 days compound treatment commenced 8 days after tumor implantation; assay type: functional; conditions: route intraperitoneal, read-out: TGI
[8] = Antitumor activity against mouse Ridgway osteogenic sarcoma allografted in AKR mouse assessed as tumor growth inhibition at 0.10 mg/kg, ip administered daily for 8 to 10 days compound treatment commenced 8 days after tumor implantation; assay type: functional; conditions: route intraperitoneal, read-out: TGI
[9] = Antitumor activity against mouse Ridgway osteogenic sarcoma allografted in AKR mouse assessed as tumor growth inhibition at 0.40 mg/kg, ip administered daily for 8 to 10 days compound treatment commenced 8 days after tumor implantation; assay type: functional; conditions: route intraperitoneal, read-out: TGI
[10] = Antitumor activity against mouse P1534 cells allografted in DBA2 mouse assessed as tumor growth inhibition at 0.20 mg/kg, ip administered daily for 8 to 10 days; assay type: functional; conditions: route intraperitoneal, read-out: TGI; in short: as §3
[11] = Antitumor activity against mouse Gardner lymphosarcoma allografted in C3H mouse assessed as tumor growth inhibition at 0.40 mg/kg, ip administered daily for 8 to 10 days; assay type: functional; conditions: route intraperitoneal, read-out: TGI; in short: as §1
[12] = Antitumor activity against mouse Ridgway osteogenic sarcoma allografted in AKR mouse assessed as tumor growth inhibition at 0.20 mg/kg, ip administered daily for 8 to 10 days compound treatment commenced 8 days after tumor implantation; assay type: functional; conditions: route intraperitoneal, read-out: TGI
[13] = Antitumor activity against mouse Gardner lymphosarcoma allografted in C3H mouse assessed as tumor growth inhibition at 0.125 mg/kg, ip administered daily for 8 to 10 days; assay type: functional; conditions: route intraperitoneal, read-out: TGI; in short: as §1
[14] = Antitumor activity against mouse Gardner lymphosarcoma allografted in C3H mouse assessed as tumor growth inhibition at 0.5 mg/kg, ip administered daily for 8 to 10 days; assay type: functional; conditions: route intraperitoneal, read-out: TGI; in short: as §1
[15] = Antitumor activity against mouse Gardner lymphosarcoma allografted in C3H mouse assessed as tumor growth inhibition at 0.25 mg/kg, ip administered daily for 8 to 10 days; assay type: functional; conditions: route intraperitoneal, read-out: TGI; in short: as §1

SMILES	inhibition in vivo at 0.2 mg/kg [1]	Activity (Mus musculus [2])	Activity (Mus musculus [3])	inhibition in vivo at 0.1 mg/kg [4]	Activity (Mus musculus [5])	inhibition in vivo at 0.4 mg/kg [6]	inhibition in vivo at 0.05 mg/kg [7]	inhibition in vivo at 0.1 mg/kg [8]	inhibition in vivo at 0.4 mg/kg [9]	inhibition in vivo at 0.2 mg/kg [10]	inhibition in vivo at 0.4 mg/kg [11]	inhibition in vivo at 0.2 mg/kg [12]	inhibition in vivo at 0.125 mg/kg [13]	inhibition in vivo at 0.5 mg/kg [14]	inhibition in vivo at 0.25 mg/kg [15]
CC[C@]1(O)C[C@H]2CN(CCc3c([nH]c4ccccc34)[C@@](C(=O)OC)(c3cc4c(cc3OC)N(C)[C@H]3[C@@](O)(C(=O)NCCOC)[C@H](O)[C@]5(CC)C=CCN6CC[C@]43[C@@H]65)C2)C1.O=S(=O)(O)O	0%	Toxic	Toxic	0%	Toxic	–	–	–	–	–	–	–	–	–	–
CC[C@]1(O)C[C@H]2CN(CCc3c([nH]c4ccccc34)[C@@](C(=O)OC)(c3cc4c(cc3OC)N(C)[C@H]3[C@@](O)(C(=O)NCCCO)[C@H](O)[C@]5(CC)C=CCN6CC[C@]43[C@@H]65)C2)C1	51%	–	–	–	–	76%	26%	76%	76%	76%	76%	76%	–	–	–
CC[C@]1(O)C[C@H]2CN(CCc3c([nH]c4ccccc34)[C@@](C(=O)OC)(c3cc4c(cc3OC)N(C)[C@H]3[C@@](O)(C(=O)NCCNC(C)=O)[C@H](O)[C@]5(CC)C=CCN6CC[C@]43[C@@H]65)C2)C1	76%	–	–	76%	–	–	–	–	–	–	76%	–	51%	76%	76%
